ChEMBL document CHEMBL1126605, “Antitumor agents. 139. Synthesis and biological evaluation of thiocolchicine analogs 5,6-dihydro-6(S)-(acyloxy)- and 5,6-dihydro-6(S)-[(aroyloxy)methyl]-1,2,3-trimethoxy-9-(methylthio)-8H- cyclohepta[a]naphthalen-8-ones as novel cytotoxic and antimitotic agents” (J Med Chem, 1993)

How the values were obtained:
[1] = target: Tubulin (Bos taurus) (UniProt Q6B856+Q862L2+Q862F3); settings: at 5 µM
[2] = target: T1, Tubulin (Bos taurus, UniProt Q6B856+Q862L2+Q862F3); assay: Inhibition of tubulin polymerization with preincubation for 15 minutes at 37 degree Centigrade prior to addition of the GTP required for polymerization; assay type: functional
[3] = tested on: P388; assay: (§1) Cytotoxicity against murine P388 leukemia cell line; assay type: functional; settings: Mus musculus, read-out: ED50 (the source's name)
[4] = tested on: HCT-8; assay: Cytotoxicity against human solid tumor Colon carcinoma HCT-8 cell line; assay type: functional; settings: read-out: ED50 (the source's name)
[5] = tested on: RPMI-7951; assay: cells; assay type: functional; settings: Homo sapiens, read-out: ED50 (the source's name)
[6] = tested on: KB; assay: Cytotoxicity against human solid tumor nasopharyngeal carcinoma KB cell line; assay type: functional; settings: read-out: ED50 (the source's name)
[7] = tested on: TE-671; assay: Cytotoxicity against human central nervous system carcinoma TE671 cell line; assay type: functional; settings: read-out: ED50 (the source's name)
[8] = tested on: A549; assay: Cytotoxicity against human solid tumor lung carcinoma A549 cell line; assay type: functional; settings: read-out: ED50 (the source's name)
[9] = tested on: Burkitts lymphoma cell; assay: Growth inhibition on human burkitt lymphoma cells after 36 h; assay type: functional, cell-based
[10] = target: T1, Tubulin; assay: Compound was evaluated for the inhibition of tubulin polymerization without pre-incubation; assay type: functional
Method in brief: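 Drug, tubulin and the GTP needed for polymerization were all mixed before the reaction mixtures were incubated at 37 °C, with no drug–tubulin preincubation. IC50 is the drug concentration inhibiting polymerization, given ± SD from at least three experiments per compound.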

[11] = target: T1, Tubulin; assay: Evaluated for the inhibition of tubulin polymerization without pre-incubation; assay type: functional
[12] = tested on: P388; assay: as §1; assay type: functional, Homo sapiens; settings: Mus musculus, read-out: ED50 (the source's name)

inhibition [1] [%]	IC50 [2] [nM]	EC50 [5] [nM]	IC50 [9] [nM]	IC50 [10] [nM]	IC50 [11] [nM]	SMILES	EC50 [3] [nM]	EC50 [4] [nM]	EC50 [6] [nM]	EC50 [7] [nM]	EC50 [8]	EC50 [12] [nM]
2	> 40000	110				COc1cc2c(c(OC)c1OC)-c1ccc(SC)c(=O)cc1[C@@H](COC(=O)c1ccc(Br)cc1)C2	110	9200	92	129	17000 nM	
0	> 40000	629				COc1cc2c(c(OC)c1OC)-c1ccc(SC)c(=O)cc1[C@@H](COC(=O)c1cccc(C#N)c1)C2	99	5780	139	1530	8220 nM	
56	3400	144				COc1cc2c(c(OC)c1OC)-c1ccc(SC)c(=O)cc1[C@@H](COC(C)=O)C2	96	5710	132	1320	1940 nM	
78	6600	114	20			COc1cc2c(c(OC)c1OC)-c1ccc(SC)c(=O)cc1[C@@H](COC(=O)c1ccc([N+](=O)[O-])cc1)C2	10	5670	13	10	4280 nM	
0	> 40000	1090	600			COc1cc2c(c(OC)c1OC)-c1ccc(SC)c(=O)cc1[C@@H](COC(=O)c1cccc([N+](=O)[O-])c1)C2	1050	19	1050	936	1470 nM	
				> 100000		COc1cc2c(cc1O)CCc1cc(OC)c(OC)c(OC)c1-2						
60	3700	0.001			4300	CCOC(=O)OC[C@H]1Cc2cc(OC)c(OC)c(OC)c2-c2ccc(SC)c(=O)cc21	16	179	11	0.001	0.001 nM	
91	3000	40			3800	COc1cc2c(c(OC)c1OC)-c1ccc(SC)c(=O)cc1[C@@H](COC(=O)c1ccccc1F)C2	12	6400	110	129	140 nM	
91	2400	0.084			2800	C=C1Cc2cc(OC)c(OC)c(OC)c2-c2ccc(SC)c(=O)cc21	22	196	140	0.084	252 nM	
83	3400	0.093				CCC(=O)OC[C@H]1Cc2cc(OC)c(OC)c(OC)c2-c2ccc(SC)c(=O)cc21	8	162	93	0.12	220 nM	
46	4500	0.022				CCCC(=O)OC[C@H]1Cc2cc(OC)c(OC)c(OC)c2-c2ccc(SC)c(=O)cc21	0.09	3040	0.13	23	1370 nM	
0	> 40000	926				COc1cc2c(c(OC)c1OC)-c1ccc(SC)c(=O)cc1[C@@H](COC(=O)c1ccc(F)cc1)C2	81	1970	1070	1250	1570 nM	
				100000		COc1cc2c(ccc3cc(OC)c(OC)c(OC)c32)cc1O						
0	> 40000	806				COc1ccc(C(=O)OC[C@H]2Cc3cc(OC)c(OC)c(OC)c3-c3ccc(SC)c(=O)cc32)cc1	138	3280	806	2	> 10 µg/mL	
53	3600	134	60		3700	CC(C)n1cnc2c(Nc3ccc(Br)cc3)nc(N3CCC[C@@H]3CO)nc21	144	160	144	26	240 nM	
0	> 40000	100				COc1cc2c(c(OC)c1OC)-c1ccc(SC)c(=O)cc1[C@@H](COC(=O)c1cccc(F)c1)C2	141	161	110	0.02	80 nM	

SMILES	inhibition [1] [%]	IC50 [2] [nM]	EC50 [5] [nM]	IC50 [9] [nM]	IC50 [10] [nM]	IC50 [11] [nM]	EC50 [3] [nM]	EC50 [4] [nM]	EC50 [6] [nM]	EC50 [7] [nM]	EC50 [8]	EC50 [12] [nM]
COc1cc2c(c(OC)c1OC)-c1ccc(OC)c(=O)cc1[C@@H](NC(C)=O)CC2 [COLCHICINE]			1	50				175	2	1	18 nM	100
